Results taken from ChEMBL document CHEMBL1158546, “Discovery of novel and potent leukotriene B4 receptor antagonists. Part 1” (J Med Chem, 2010).
Values after ≈ are worked out from the molar mass of the structure shown. Active and inactive are the calls of the source. The calls are words filed in the database; no cut-off is given here.

What was measured:
[1] = target: T1, Leukotriene B4 receptor 1 (Homo sapiens, UniProt Q15722); assay: Antagonist activity at BLT1 receptor expressed in human HL60 cells assessed as inhibition of LTB4-stimulated calcium flux after 30 mins; assay type: functional, cell-based, HL-60; conditions: read-out: IC50
Procedure, shortened: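 HL-60 cells grown in RPMI-1640 with 20% FBS were plated at 2.0 × 10^5 cells/ml with 1 μM retinoic acid. They were dye-loaded in HBSS/20 mM HEPES/5 mM probenecid (0.05% BSA in the replacement buffer) for 1 h at 37 C. Compound (5 × 10^-11 to 3 × 10^-6 M final) was added for 30 min at room temperature, then 0.5 μM LTB4. Fluorescence was read every 1.5 s for 100 s and peak increase scored as % inhibition versus DMSO control.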

[2] = target: T1, Leukotriene B4 receptor 1; assay: Antagonist activity at FLAG-tagged human BLT1 receptor expressed in HEK293 cells assessed as inhibition of LTB4-stimulated calcium mobilization preincubated for 10 mins before LTB4 challenge; assay type: functional, cell-based
[3] = target: T2, Leukotriene B4 receptor 2 (Homo sapiens, UniProt Q9NPC1); assay: Antagonist activity at FLAG-tagged human BLT2 receptor expressed in HEK293 cells assessed as inhibition of LTB4-stimulated calcium mobilization preincubated for 10 mins before LTB4 challenge; assay type: functional, cell-based
T2 sequence (Q9NPC1 whole entry): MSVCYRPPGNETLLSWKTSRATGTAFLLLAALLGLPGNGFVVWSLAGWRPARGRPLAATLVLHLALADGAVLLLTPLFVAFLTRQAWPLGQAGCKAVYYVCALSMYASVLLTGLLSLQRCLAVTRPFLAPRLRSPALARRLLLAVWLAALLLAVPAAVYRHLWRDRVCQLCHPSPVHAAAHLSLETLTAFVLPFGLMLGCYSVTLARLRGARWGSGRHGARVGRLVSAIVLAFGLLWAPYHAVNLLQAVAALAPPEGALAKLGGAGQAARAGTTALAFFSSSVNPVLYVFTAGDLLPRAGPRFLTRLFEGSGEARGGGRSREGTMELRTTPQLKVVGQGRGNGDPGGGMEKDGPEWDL

[4] = Lipophilicity, log D of compound at pH 7.4; conditions: buffer
[5] = Solubility of compound in small intestinal contents in the fed state at pH 5; assay type: ADME
Procedure, shortened: (§1)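 Solubility measured in simulated intestinal fluid at pH 5.0 (fed) or pH 6.5 (fasted), reported in μg/mL.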

[6] = Solubility of compound in small intestinal contents in the fasted state at pH 6.5; assay type: ADME; procedure, shortened: as §1
[7] = target: T3, Voltage-gated inwardly rectifying potassium channel KCNH2 (Homo sapiens, UniProt Q12809); assay: Inhibition of human ERG expressed in CHO cells at 3 uM assessed as reduction of current amplitude
Cytochrome P450 1A2 = target: T4, Cytochrome P450 1A2 (Homo sapiens, UniProt P05177); assay: Inhibition of CYP1A2 by fluorescence method; assay type: ADME
T4 sequence (P05177 whole entry): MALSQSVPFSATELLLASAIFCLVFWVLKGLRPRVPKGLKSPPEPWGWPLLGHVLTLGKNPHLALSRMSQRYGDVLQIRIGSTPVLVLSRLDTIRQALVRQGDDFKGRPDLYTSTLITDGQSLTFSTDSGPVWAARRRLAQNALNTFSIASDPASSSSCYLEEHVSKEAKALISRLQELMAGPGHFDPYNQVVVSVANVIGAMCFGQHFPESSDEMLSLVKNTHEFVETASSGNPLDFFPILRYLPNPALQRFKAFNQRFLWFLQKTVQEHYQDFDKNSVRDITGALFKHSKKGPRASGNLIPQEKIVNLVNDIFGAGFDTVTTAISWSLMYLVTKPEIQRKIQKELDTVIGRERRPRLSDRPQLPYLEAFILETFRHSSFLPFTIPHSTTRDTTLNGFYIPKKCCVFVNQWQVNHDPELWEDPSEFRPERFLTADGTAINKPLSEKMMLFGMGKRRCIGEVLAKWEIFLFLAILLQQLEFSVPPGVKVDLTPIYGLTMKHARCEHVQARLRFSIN
Procedure, shortened: (§2)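 Cytochrome P450 high-throughput panel (1A2, 2D6, 2C9, 2C19, 3A4) using fluorogenic substrates; IC50 reported.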

Cytochrome P450 2D6 = Cytochrome P450 2D6 (Homo sapiens, UniProt P10635); assay: Inhibition of CYP2D6 fluorescence method; assay type: ADME
Procedure, shortened: (§3)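 High-throughput CYP panel covering 1A2, 2D6, 2C9, 2C19 and 3A4, using fluorogenic substrates. IC50 was determined in μM.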

Cytochrome P450 2C19 = Cytochrome P450 2C19 (Homo sapiens, UniProt P33261); assay: Inhibition of CYP2C19 fluorescence method; assay type: ADME; procedure, shortened: as §2
Cytochrome P450 3A4 = Cytochrome P450 3A4 (Homo sapiens, UniProt P08684); assay: Inhibition of CYP3A4 fluorescence method; assay type: ADME; procedure, shortened: as §3
Cytochrome P450 2C9 [8] = target: T5, Cytochrome P450 2C9 (Homo sapiens, UniProt P11712); assay: Inhibition of CYP2C9 fluorescence method; assay type: ADME
Cytochrome P450 2C9 [9] = target: T5, Cytochrome P450 2C9; assay: Inhibition of CYP2C9 by LC/MS method; assay type: ADME
[10] = Half life in Sprague-Dawley rat at 10 mg/kg, po; assay type: ADME, organism-based; parameters: dose 10 mg/kg, route oral; conditions: in vivo
Procedure, shortened: (§4)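 Rat single-dose PK, n = 3, with oral dosing at 10 mg/kg and intravenous dosing at 2.5 or 5 mg/kg.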

[11] = Cmax in Sprague-Dawley rat at 10 mg/kg, po; assay type: ADME, organism-based; parameters: dose 10 mg/kg, route oral; conditions: in vivo; procedure, shortened: as §4
[12] = Tmax in Sprague-Dawley rat at 10 mg/kg, po; assay type: ADME, organism-based; parameters: dose 10 mg/kg, route oral; conditions: in vivo; procedure, shortened: as §4
[13] = Oral bioavailability in Sprague-Dawley rat at 10 mg/kg, po; assay type: ADME, organism-based; conditions: in vivo; procedure, shortened: as §4
[14] = Half life in Sprague-Dawley rat at 5 mg/kg, iv; assay type: ADME, organism-based; parameters: dose 5 mg/kg, route intravenous; conditions: in vivo; procedure, shortened: as §4
[15] = Volume of distribution at steady state in Sprague-Dawley rat at 5 mg/kg, iv; assay type: ADME, organism-based; parameters: dose 5 mg/kg, route intravenous; conditions: in vivo, read-out: Vdss; procedure, shortened: as §4
[16] = Clearance in Sprague-Dawley rat at 5 mg/kg, iv; assay type: ADME, organism-based; parameters: dose 5 mg/kg, route intravenous; conditions: in vivo; procedure, shortened: as §4
Neutrophil = assay: Inhibition of LTB4-stimulated human neutrophils migration after 30 mins by using CyQuant GR fluorescent dye; assay type: functional, cell-based; conditions: Homo sapiens, Neutrophil, 0.5 h; read-out: IC50
Procedure, shortened: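 Human blood neutrophils (95-97% pure, isolated over Lympholyte-poly) at 5 × 10^6 cells/mL were preincubated with compound (3 × 10^-12 to 1 × 10^-6 M final) for 30 min at 37 C. Migration toward 100 ng/mL LTB4 across a polycarbonate membrane ran 90 min at 37 C. Migrated cells were lysed with CyQuant GR and read at 480/520 nm. IC50 was taken from a sigmoidal fit of % inhibition.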

[17] = target: T3, Voltage-gated inwardly rectifying potassium channel KCNH2; assay: Inhibition of human ERG expressed in CHO cells assessed as reduction of current amplitude
[18] = Half life in Sprague-Dawley rat at 2.5 mg/kg, iv; assay type: ADME, organism-based; parameters: dose 2.5 mg/kg, route intravenous; conditions: in vivo
[19] = Volume of distribution at steady state in Sprague-Dawley rat at 2.5 mg/kg, iv; assay type: ADME, organism-based; parameters: dose 2.5 mg/kg, route intravenous; conditions: in vivo, read-out: Vdss
[20] = Clearance in Sprague-Dawley rat at 2.5 mg/kg, iv; assay type: ADME, organism-based; parameters: dose 2.5 mg/kg, route intravenous; conditions: in vivo
Cavia porcellus = assay: Antiinflammatory activity against LTB4-evoked eosinophilic pulmonary inflammation in Hartley guinea pig at 10 mg/kg, po after 1 hr treated before LTB4 challenge; assay type: functional, organism-based; parameters: dose 10 mg/kg
Procedure, shortened: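 Male Hartley guinea pigs (250-350 g) were dosed orally with 10 mg/kg in 2% Klucel LF/0.1% Tween-80. One hour later they were exposed to 10 μg/mL LTB4 aerosol for 20 min. BAL (3 × 5 mL HBSS) was done 2 h after challenge under pentobarbital. Cells were counted, and differentials of at least 300 cells were taken on Wright-stained cytospins. Analysis by two-way ANOVA/Bonferroni; 4-20 animals per group.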

Cynomolgus monkey = assay: Antiinflammatory activity against ascaris suum antigen-evoked increase in neutrophils at bronchoalveolar lavage in cynomolgus monkey at 10 mg/kg, po after 1 hr treated before LTB4 challenge; assay type: functional, organism-based; parameters: dose 10 mg/kg; conditions: Macaca fascicularis, in the assay text read “before Ascaris suum antigen challenge” for “before LTB4 challenge”
Procedure, shortened: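 Male cynomolgus monkeys (4-10 kg) naturally hypersensitive to Ascaris suum had baseline BAL 24 h before challenge. They were dosed orally with 10 mg/kg in 15% Labrasol in PEG. One hour later, under ketamine/xylazine, they received antigen aerosol for 90 s by endotracheal tube. BAL neutrophil percentage came from 300-cell LeukoStat differentials, with hemocytometer totals. Analysis by two-way ANOVA/Bonferroni; 3-21 animals per group.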

T5 sequence (P11712 whole entry): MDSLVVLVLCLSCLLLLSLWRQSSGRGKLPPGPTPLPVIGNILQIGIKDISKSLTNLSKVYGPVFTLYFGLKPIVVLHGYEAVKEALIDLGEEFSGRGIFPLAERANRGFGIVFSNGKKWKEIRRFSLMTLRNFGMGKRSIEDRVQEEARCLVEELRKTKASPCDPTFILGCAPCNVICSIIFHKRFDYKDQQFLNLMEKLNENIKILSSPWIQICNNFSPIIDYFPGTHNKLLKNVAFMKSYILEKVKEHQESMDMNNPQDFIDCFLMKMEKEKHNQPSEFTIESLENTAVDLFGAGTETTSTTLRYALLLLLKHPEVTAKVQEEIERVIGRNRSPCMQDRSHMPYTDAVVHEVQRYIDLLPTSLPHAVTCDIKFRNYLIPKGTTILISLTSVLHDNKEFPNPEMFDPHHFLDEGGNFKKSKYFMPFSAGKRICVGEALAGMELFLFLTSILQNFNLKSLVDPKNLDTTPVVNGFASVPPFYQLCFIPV
Chain of Cytochrome P450 3A4 (P08684 whole entry): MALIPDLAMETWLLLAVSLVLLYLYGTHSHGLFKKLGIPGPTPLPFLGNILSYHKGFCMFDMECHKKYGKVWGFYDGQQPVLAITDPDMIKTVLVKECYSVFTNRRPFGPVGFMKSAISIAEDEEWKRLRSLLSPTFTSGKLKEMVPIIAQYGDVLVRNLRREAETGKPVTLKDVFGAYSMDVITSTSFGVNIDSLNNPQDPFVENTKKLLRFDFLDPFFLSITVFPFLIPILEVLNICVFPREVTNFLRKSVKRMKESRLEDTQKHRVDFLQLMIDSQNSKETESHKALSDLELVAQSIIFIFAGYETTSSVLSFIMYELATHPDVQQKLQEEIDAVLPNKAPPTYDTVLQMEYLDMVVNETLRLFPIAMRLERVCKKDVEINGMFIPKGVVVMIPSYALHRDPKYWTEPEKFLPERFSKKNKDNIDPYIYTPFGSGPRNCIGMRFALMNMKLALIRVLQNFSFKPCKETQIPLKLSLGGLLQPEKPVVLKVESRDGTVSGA
Chain of Cytochrome P450 2D6 (P10635 whole entry): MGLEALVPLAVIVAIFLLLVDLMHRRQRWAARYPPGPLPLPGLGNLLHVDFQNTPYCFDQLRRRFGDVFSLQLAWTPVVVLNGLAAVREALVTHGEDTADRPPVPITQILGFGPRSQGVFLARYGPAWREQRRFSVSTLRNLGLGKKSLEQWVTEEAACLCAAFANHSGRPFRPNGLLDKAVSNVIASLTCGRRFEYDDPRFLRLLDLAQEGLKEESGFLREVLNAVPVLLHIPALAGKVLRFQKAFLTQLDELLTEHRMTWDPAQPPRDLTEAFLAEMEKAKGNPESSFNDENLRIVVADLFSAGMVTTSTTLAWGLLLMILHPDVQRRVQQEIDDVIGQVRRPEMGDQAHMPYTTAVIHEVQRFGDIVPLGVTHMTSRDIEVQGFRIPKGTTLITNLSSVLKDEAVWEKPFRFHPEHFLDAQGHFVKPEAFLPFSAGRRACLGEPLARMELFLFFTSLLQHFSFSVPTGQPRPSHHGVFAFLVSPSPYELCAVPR
T1 sequence (Q15722 whole entry): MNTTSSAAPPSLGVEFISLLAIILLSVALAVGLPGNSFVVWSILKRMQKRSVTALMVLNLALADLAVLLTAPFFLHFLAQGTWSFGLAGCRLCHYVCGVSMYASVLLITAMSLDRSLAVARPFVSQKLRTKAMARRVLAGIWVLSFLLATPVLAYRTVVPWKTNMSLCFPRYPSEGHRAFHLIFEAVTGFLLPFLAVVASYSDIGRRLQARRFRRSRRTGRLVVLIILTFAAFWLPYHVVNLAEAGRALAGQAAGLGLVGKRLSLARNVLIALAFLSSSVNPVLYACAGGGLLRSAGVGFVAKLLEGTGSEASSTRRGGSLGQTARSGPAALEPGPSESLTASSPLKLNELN
Chain of Cytochrome P450 2C19 (P33261 whole entry): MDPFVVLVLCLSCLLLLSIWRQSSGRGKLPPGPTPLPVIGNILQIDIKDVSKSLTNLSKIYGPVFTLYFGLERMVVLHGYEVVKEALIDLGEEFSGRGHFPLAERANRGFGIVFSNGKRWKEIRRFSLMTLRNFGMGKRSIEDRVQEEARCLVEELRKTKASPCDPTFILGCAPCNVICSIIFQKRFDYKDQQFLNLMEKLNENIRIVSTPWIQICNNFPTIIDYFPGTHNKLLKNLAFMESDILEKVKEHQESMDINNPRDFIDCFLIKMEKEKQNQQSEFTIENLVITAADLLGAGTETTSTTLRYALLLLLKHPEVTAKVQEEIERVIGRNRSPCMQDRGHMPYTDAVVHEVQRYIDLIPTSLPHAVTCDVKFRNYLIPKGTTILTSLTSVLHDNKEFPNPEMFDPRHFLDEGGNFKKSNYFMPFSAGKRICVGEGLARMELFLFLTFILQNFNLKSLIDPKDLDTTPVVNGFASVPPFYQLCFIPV
T3 sequence (Q12809 whole entry): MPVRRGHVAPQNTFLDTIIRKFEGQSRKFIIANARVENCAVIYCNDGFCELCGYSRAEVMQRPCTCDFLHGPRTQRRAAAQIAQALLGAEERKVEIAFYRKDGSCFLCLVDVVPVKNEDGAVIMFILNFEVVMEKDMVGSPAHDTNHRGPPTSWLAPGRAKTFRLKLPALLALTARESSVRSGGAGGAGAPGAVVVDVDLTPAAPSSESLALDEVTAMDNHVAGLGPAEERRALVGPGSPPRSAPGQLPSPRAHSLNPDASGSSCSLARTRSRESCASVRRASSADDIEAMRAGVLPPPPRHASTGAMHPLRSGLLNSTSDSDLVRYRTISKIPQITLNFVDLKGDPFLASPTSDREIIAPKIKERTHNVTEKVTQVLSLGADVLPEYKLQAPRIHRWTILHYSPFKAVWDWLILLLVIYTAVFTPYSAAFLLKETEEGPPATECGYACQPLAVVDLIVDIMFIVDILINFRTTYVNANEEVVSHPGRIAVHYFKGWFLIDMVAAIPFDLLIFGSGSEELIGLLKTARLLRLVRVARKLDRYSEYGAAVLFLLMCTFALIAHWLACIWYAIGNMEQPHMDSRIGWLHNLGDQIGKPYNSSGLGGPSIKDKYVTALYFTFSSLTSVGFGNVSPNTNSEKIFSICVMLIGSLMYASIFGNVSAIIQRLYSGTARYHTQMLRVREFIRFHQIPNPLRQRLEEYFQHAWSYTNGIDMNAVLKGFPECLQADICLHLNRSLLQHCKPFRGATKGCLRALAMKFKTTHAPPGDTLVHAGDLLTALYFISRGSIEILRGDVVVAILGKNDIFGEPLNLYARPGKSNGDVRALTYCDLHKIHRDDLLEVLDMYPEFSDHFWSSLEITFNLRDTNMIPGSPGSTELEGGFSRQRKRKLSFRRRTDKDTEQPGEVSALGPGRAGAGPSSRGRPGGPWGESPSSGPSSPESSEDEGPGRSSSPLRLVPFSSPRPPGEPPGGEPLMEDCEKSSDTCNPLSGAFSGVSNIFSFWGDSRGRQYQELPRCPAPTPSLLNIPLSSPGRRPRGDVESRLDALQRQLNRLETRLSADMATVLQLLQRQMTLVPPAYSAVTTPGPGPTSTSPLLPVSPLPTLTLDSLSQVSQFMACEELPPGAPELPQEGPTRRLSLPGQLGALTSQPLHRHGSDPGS

Row | Compound | IC50 [1] | IC50 [2] | IC50 [3] | logD [4] | solubility [5] | solubility [6] | INH [7] | IC50 (Cytochrome P450 1A2) | IC50 (Cytochrome P450 2D6) | IC50 (Cytochrome P450 2C19) | IC50 (Cytochrome P450 3A4) | IC50 (Cytochrome P450 2C9 [8]) | IC50 (Cytochrome P450 2C9 [9]) | half-life [10] | Cmax [11] | Tmax [12] | bioavailability [13] | IC50 (Neutrophil) | IC50 [17] | also measured
1 | O=C(O)CCCOc1cccc(CCCCCCOc2cc(-c3ccncc3)cc(-c3ccncc3)c2)c1CCC(=O)O | 0.07 nM | 71 nM | 143 nM | 1.78 | 61 µg/mL (≈ 105 µM) | 22.7 µg/mL (≈ 39 µM) | Not Active | > 7500 nM | > 7500 nM | > 7500 nM | > 7500 nM | 340 nM | 900 nM | 4.52 h | 310 nM | 5 h | 10% |  |  | half-life [14]: 4.52 h; Vd [15]: 1.55 L/kg; clearance [16]: 28.1 mL/min/kg
2 | O=C(O)CCCOc1cccc(CCCCCCOc2cc(-c3ccccc3)cc(-c3ccccc3)n2)c1CCC(=O)O | 0.48 nM | 205 nM | 3060 nM |  | 27.7 µg/mL (≈ 47.6 µM) | 16.5 µg/mL (≈ 28.4 µM) | Not Active | > 7500 nM | > 7500 nM | > 7500 nM | > 7500 nM | > 12500 nM |  | 2.9 h | 2110 nM | 2.3 h | 28% | 1.8 nM | > 3000 nM | half-life [18]: 2.1 h; Vd [19]: 0.3 L/kg; clearance [20]: 7.53 mL/min/kg; Activity (Cavia porcellus): Active; Activity (Cynomolgus monkey): Active
3 | O=C(O)CCCOc1cccc(CCCCCCOc2cc(-c3ccccc3)cc(-c3ccccc3)c2)c1CCC(=O)O | 0.21 nM | 38.5 nM | 628 nM | 0.7 | 338 µg/mL (≈ 582 µM) | 27.3 µg/mL (≈ 47 µM) | Not Active | > 7500 nM | > 7500 nM | > 7500 nM | > 7500 nM | > 50000 nM | > 12500 nM |  |  |  |  |  | > 3000 nM | 
4 | O=C(O)CCCOc1cccc(CCCCCCOc2cc(-c3ccc4c(c3)OCO4)cc(-c3ccccc3F)c2)c1CCC(=O)O | 0.61 nM |  |  | 2.44 | 38.1 µg/mL (≈ 59.3 µM) | 27.1 µg/mL (≈ 42.2 µM) | Not Active | > 7500 nM | > 7500 nM | > 7500 nM | > 7500 nM | 7600 nM |  |  |  |  |  | 7.67 nM |  | 
